# Test results taken from ChEMBL document CHEMBL4706595, “1,3-Oxazine-2-one derived dual-targeted molecules against replicating and non-replicating forms of Mycobacterium tuberculosis” (Eur J Med Chem, 2020).
# Active and inactive are the calls of the source. The calls are words filed in the database; no cut-off is given here.
# Legend:
# [1] = test system: Mycobacterium tuberculosis; experiment: Inhibition of mycolic acid biosynthesis in Mycobacterium tuberculosis H37Ra assessed as reduction in keto-mycolate production at 5XMIC incubated for 7 days by TLC analysis; type: functional; conditions: for inhibition (INH): time 7 day
# [2] = test system: Mycobacterium tuberculosis; experiment: Antimycobacterial activity against replicating Mycobacterium tuberculosis H37Ra assessed as inhibition of bacterial growth incubated for 7 days by MABA assay; type: functional; conditions: time 7 day
# [3] = Cytotoxicity against human PBMC assessed as reduction in cell growth after 72 hrs by MTT assay; type: tissue-based
# [4] = test system: Mycobacterium tuberculosis; experiment: Inhibition of mycolic acid biosynthesis in Mycobacterium tuberculosis H37Ra assessed as reduction in methoxy-mycolate production at 5XMIC incubated for 7 days by TLC analysis; type: functional; conditions: time 7 day
# [5] = test system: Mycolicibacterium smegmatis; experiment: Antimycobacterial activity against Mycobacterium smegmatis mc2155 assessed as inhibition of bacterial growth incubated for 48 hrs by broth microdilution method; type: functional; conditions: MC2 155
# [6] = Inhibition of Mycobacterium tuberculosis H37Ra menG assessed as inhibition of 2-methyl-3-(3,7,11-trimethyldodeca-2,6,10-trienyl)naphthalene-1,4-dione formation using 2-(3,7,11-trimethyldodeca-2,6,10-trienyl)naphthalene-1,4-dione as substrate incubated for 3 hrs in presence of SAM by HPLC analysis
# [7] = test system: Mycobacterium tuberculosis; experiment: Antimycobacterial activity against non-replicating Mycobacterium tuberculosis H37Rv expressing pFCA-LuxAB assessed as bacterial growth inhibition incubated for 10 days under anerobic condition by low oxygen recovery assay; type: functional; conditions: 240 h, time 10 day
# [8] = test system: Mycobacterium tuberculosis; experiment: Inhibition of mycolic acid biosynthesis in Mycobacterium tuberculosis H37Ra assessed as reduction in alfa-mycolate production at 5XMIC incubated for 7 days by TLC analysis; type: functional; conditions: for inhibition (INH): time 7 day
# [9] = Inhibition of Mycobacterium smegmatis mc2155 menG assessed as inhibition of 2-methyl-3-(3,7,11-trimethyldodeca-2,6,10-trienyl)naphthalene-1,4-dione formation using 2-(3,7,11-trimethyldodeca-2,6,10-trienyl)naphthalene-1,4-dione as substrate incubated for 3 hrs in presence of SAM by HPLC analysis; parameters: species or system Mycolicibacterium smegmatis MC2 155
# [10] = test system: Mycobacterium tuberculosis; experiment: Antimycobacterial activity against replicating Mycobacterium tuberculosis H37Rv assessed as inhibition of bacterial growth incubated for 7 days by MABA assay; type: functional; conditions: time 7 day
# [11] = test system: Mycobacterium tuberculosis; experiment: Antimycobacterial activity against Mycobacterium tuberculosis H37Rv ATCC 27294 assessed as inhibition of bacterial growth by agar plate dilution method; type: functional
# In short: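 MIC determined by agar plate dilution method; isoniazid and rifampin run as references.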
# [12] = test system: Mycobacterium tuberculosis; experiment: Inhibition of respiratory system in dormant Mycobacterium tuberculosis H37Ra assessed as reduction in ATP production at 20 to 80 ug/ml measured on day 3 to 9 following drug addition by microplate reader analysis; type: functional; conditions: dose 20-80 µg/ml, time 3-9 day
# [13] = test system: Mycobacterium tuberculosis; experiment: Antimycobacterial activity against dormant Mycobacterium tuberculosis H37Ra assessed as inhibition of bacterial growth at 30 ug/ml incubated for 10 days in presence of Vit-K2 measured following 27 days of culturing on agar plate […] relative to control; type: functional; conditions: dose 30 µg/ml; time 37 day
# In short: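 Dormant H37Ra: 2×10⁶ bacteria/ml in sealed vials, 37 °C, 25 rpm. Cultures with compound (3 or 30 µg/ml) plus 1 mM Vit-K2 grown 10 days, then CFU counted on 7H10 agar after 27 days; comparison with 1 mM Vit-K2 set.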
Structure (SMILES),inhibition ([1]; time 7.0 day),MIC [2],IC50 [3],inhibition (INH) [4],MIC [5],IC50 [6],MIC [7],inhibition ([8]; time 7.0 day),IC50 [9],MIC [10],inhibition (INH) [1],MIC [11],inhibition [12],fold change (FC) [13],inhibition (INH) [8]
CCCCCCOc1ccc(C(=O)OCCCOc2cccc(Nc3nc4ccccc4c(=O)o3)c2)cc1,Active,5.83 µg/mL,123 µg/mL,61%,6.3 µg/mL,13.53 µg/mL,5.32 µg/mL,Active,16.33 µg/mL,6.12 µg/mL,–,–,–,–,–
CC(C)=CCC/C(C)=C/CC/C(C)=C/COc1ccc(C(=O)OCCCOc2cccc(Nc3nc4ccccc4c(=O)o3)c2)cc1,–,2.71 µg/mL,169 µg/mL,100%,3.2 µg/mL,6.25 µg/mL,2.15 µg/mL,–,10.88 µg/mL,2.97 µg/mL,100%,2.9 µg/mL,Active,4.1,100%
CC(C)=CCOc1cccc(NC(=O)Nc2ccccc2C)c1,–,–,–,–,–,–,–,–,–,5.2 µg/mL,–,–,–,–,–
CCCCCCCCCCCCCCCCCCOc1ccc(C(=O)OCCCOc2cccc(Nc3nc4ccccc4c(=O)o3)c2)cc1,–,60.4 µg/mL,158 µg/mL,–,12.5 µg/mL,–,38.2 µg/mL,–,–,56.1 µg/mL,–,–,–,–,–
NNC(=O)c1ccncc1 [ISONIAZID],–,0.3 µg/mL,71.7 µg/mL,–,6.1 µg/mL,–,> 128 µg/mL,–,–,0.43 µg/mL,–,0.4 µg/mL,–,–,–
CCCCCCCCCCCCCCCC(=O)Oc1cccc(Nc2nc3ccccc3c(=O)o2)c1,–,> 100 µg/mL,182 µg/mL,–,100 µg/mL,–,> 100 µg/mL,–,–,> 100 µg/mL,–,–,–,–,–
CCCCCCC(=O)Oc1cccc(Nc2nc3ccccc3c(=O)o2)c1,–,> 100 µg/mL,176 µg/mL,–,50 µg/mL,–,> 100 µg/mL,–,–,> 100 µg/mL,–,–,–,–,–
CCCCCCCCCCOc1ccc(C(=O)OCCCOc2cccc(Nc3nc4ccccc4c(=O)o3)c2)cc1,–,38 µg/mL,173 µg/mL,–,100 µg/mL,–,45.1 µg/mL,–,–,32.1 µg/mL,–,–,–,–,–
CC(=O)Oc1cccc(Nc2nc3ccccc3c(=O)o2)c1,–,> 100 µg/mL,131 µg/mL,–,100 µg/mL,–,80.3 µg/mL,–,–,> 100 µg/mL,–,–,–,–,–
CCC(=O)Oc1cccc(Nc2nc3ccccc3c(=O)o2)c1,–,> 100 µg/mL,180 µg/mL,–,100 µg/mL,–,98.5 µg/mL,–,–,> 100 µg/mL,–,–,–,–,–
CCCCCOc1ccc(C(=O)OCCCOc2cccc(Nc3nc4ccccc4c(=O)o3)c2)cc1,–,8.16 µg/mL,142 µg/mL,48%,25 µg/mL,20.88 µg/mL,9.02 µg/mL,–,27.19 µg/mL,7.01 µg/mL,37%,–,–,–,100%
CCCCCCCCCC(=O)Oc1cccc(Nc2nc3ccccc3c(=O)o2)c1,–,29.6 µg/mL,195 µg/mL,–,25 µg/mL,–,53.3 µg/mL,–,–,33 µg/mL,–,–,–,–,–
CO[C@H]1/C=C/O[C@@]2(C)Oc3c(C)c(O)c4c(O)c(c(/C=N/N5CCN(C)CC5)c(O)c4c3C2=O)NC(=O)/C(C)=C\C=C\[C@H](C)[C@H](O)[C@@H](C)[C@@H](O)[C@@H](C)[C@H](OC(C)=O)[C@@H]1C [RIFAMPIN],–,0.02 µg/mL,62.9 µg/mL,–,1.5 µg/mL,–,0.04 µg/mL,–,–,0.01 µg/mL,–,0.01 µg/mL,–,–,–
CCCCOc1ccc(C(=O)OCCCOc2cccc(Nc3nc4ccccc4c(=O)o3)c2)cc1,–,6.32 µg/mL,117 µg/mL,36%,25 µg/mL,20.06 µg/mL,9.41 µg/mL,–,29.71 µg/mL,7.28 µg/mL,31%,–,–,–,100%
CCCOc1ccc(C(=O)OCCCOc2cccc(Nc3nc4ccccc4c(=O)o3)c2)cc1,–,10 µg/mL,145 µg/mL,–,12.5 µg/mL,–,15.3 µg/mL,–,–,11.7 µg/mL,–,–,–,–,–
